Experimental data as given in ChEMBL document CHEMBL1156144, “Biaryl ethers as novel non-nucleoside reverse transcriptase inhibitors with improved potency against key mutant viruses” (J Med Chem, 2009).

Tests used:
[1] = Clearance in Beagle dog at 0.5 mg/kg, iv; type: ADME, organism-based, Canis lupus familiaris; design: dose 0.5 mg/kg, route intravenous; settings: in vivo
[2] = tested on: Human immunodeficiency virus; experiment: Antiviral activity against HIV with reverse transcriptase Y181C/G190A double mutant assessed as inhibition of viral replication; type: functional, organism-based; settings: Human immunodeficiency virus 1
[3] = tested on: Human immunodeficiency virus; experiment: Antiviral activity against HIV with reverse transcriptase G190S mutant assessed as inhibition of viral replication; type: functional, organism-based; settings: Human immunodeficiency virus 1
[4] = tested on: Human immunodeficiency virus; experiment: Antiviral activity against HIV with reverse transcriptase K101E/G190A double mutant assessed as inhibition of viral replication; type: functional, organism-based; settings: Human immunodeficiency virus 1
[5] = biological target: Human immunodeficiency virus type 1 reverse transcriptase (Human immunodeficiency virus 1, UniProt Q72547, K103N); experiment: Inhibition of RNA-dependent DNA polymerase activity of recombinant HIV reverse transcriptase K103N mutant assessed as BrdU incorporation by standard ECL assay
[6] = tested on: Human immunodeficiency virus; experiment: Antiviral activity against HIV with reverse transcriptase Y181C mutant infected in human MT2 cells assessed as inhibition of viral replication measuring p24 level after 3 days in presence of 10% fetal bovine serum; type: functional; settings: Human immunodeficiency virus 1, MT2, Serum, 72 h; read-out: CIC95
Method in brief: (§1)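 Multiple-cycle replication (Spread) assay in MT2 cells with H9IIIB-background mutant virus. Cells were infected overnight at moi ≈ 0.01 without compound, washed, then cultured 3 days across a range of compound concentrations in medium with 10% FBS. p24 was measured in supernatants. CIC95 is the lowest concentration inhibiting replication by ≥95%, reported as the geometric mean of ≥2 determinations.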

Canis familiaris [7] = experiment: Cardiotoxicity in conscious cardiovascular dog assessed as heart rate at 10 mg/kg, iv; type: toxicity, organism-based, Canis lupus familiaris; design: dose 10 mg/kg, route intravenous; settings: in vivo
[8] = tested on: Human immunodeficiency virus; experiment: Antiviral activity against HIV with reverse transcriptase L100I mutant assessed as inhibition of viral replication; type: functional, organism-based; settings: Human immunodeficiency virus 1
[9] = Volume of distribution in Beagle dog at 0.5 mg/kg, iv; type: ADME, organism-based, Canis lupus familiaris; design: dose 0.5 mg/kg, route intravenous; settings: in vivo
[10] = tested on: Human immunodeficiency virus; experiment: Antiviral activity against HIV with reverse transcriptase MDRC4 mutant assessed as inhibition of viral replication; type: functional, organism-based; settings: Human immunodeficiency virus 1
[11] = tested on: Human immunodeficiency virus; experiment: Antiviral activity against HIV with reverse transcriptase K101E/Y181C/G190A mutant assessed as inhibition of viral replication; type: functional, organism-based; settings: Human immunodeficiency virus 1
Rhesus monkey = experiment: AUC in rhesus monkey at 5 mg/kg, po; type: ADME, organism-based, Macaca mulatta, Plasma; design: dose 5 mg/kg, route oral; settings: in vivo
[12] = Half life in rhesus monkey at 1 mg/kg, iv; type: ADME, organism-based, Macaca mulatta; design: dose 1 mg/kg, route intravenous; settings: in vivo
[13] = Plasma concentration in rat at 100 mg/kg, po after 24 hrs; type: ADME, organism-based; design: dose 100 mg/kg, route oral
[14] = Oral bioavailability in Beagle dog at 1 mg/kg; type: ADME, organism-based, Canis lupus familiaris; settings: in vivo
[15] = Volume of distribution in rhesus monkey at 1 mg/kg, iv; type: ADME, organism-based, Macaca mulatta; design: dose 1 mg/kg, route intravenous; settings: in vivo
[16] = Inhibition of RNA-dependent DNA polymerase activity of wild type HIV reverse transcriptase assessed as BrdU incorporation by standard ECL assay; design: species or system Human immunodeficiency virus
Method in brief: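 Purified recombinant wild-type RT polymerase activity was measured using a 500-nt heteropolymeric RNA template and a biotinylated DNA primer. BrdU incorporation was detected with a ruthenylated anti-BrdU antibody by electrochemiluminescence. Ki is the geometric mean of at least two determinations, each within 25% of the mean.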

Canis familiaris [17] = experiment: AUC in Beagle dog at 1 mg/kg, po; type: ADME, organism-based, Canis lupus familiaris, Plasma; design: dose 1 mg/kg, route oral; settings: in vivo
[18] = tested on: Human immunodeficiency virus; experiment: Antiviral activity against HIV with reverse transcriptase CNDO mutant assessed as inhibition of viral replication; type: functional, organism-based; settings: Human immunodeficiency virus 1
[19] = tested on: Human immunodeficiency virus; experiment: Antiviral activity against HIV with reverse transcriptase K103N/Y181C/G190A mutant assessed as inhibition of viral replication; type: functional, organism-based; settings: Human immunodeficiency virus 1
[20] = Volume of distribution in Sprague-Dawley rat at 2 mg/kg, iv; type: ADME, organism-based; design: dose 2 mg/kg, route intravenous; settings: in vivo
Canis familiaris [21] = experiment: Cardiotoxicity in conscious cardiovascular dog assessed as mean arterial pressure at 10 mg/kg, iv; type: toxicity, organism-based, Canis lupus familiaris, Heart; design: dose 10 mg/kg, route intravenous; settings: in vivo
[22] = tested on: Human immunodeficiency virus; experiment: Antiviral activity against HIV with reverse transcriptase K103N/Y181C double mutant assessed as inhibition of viral replication; type: functional, organism-based; settings: Human immunodeficiency virus 1
[23] = tested on: Human immunodeficiency virus; experiment: Antiviral activity against HIV with reverse transcriptase G190A mutant assessed as inhibition of viral replication; type: functional, organism-based; settings: Human immunodeficiency virus 1
[24] = Clearance in Sprague-Dawley rat at 2 mg/kg, iv; type: ADME, organism-based; design: dose 2 mg/kg, route intravenous; settings: in vivo
[25] = tested on: Human immunodeficiency virus; experiment: Antiviral activity against HIV with reverse transcriptase K103N/Y181C double mutant infected in human MT2 cells assessed as inhibition of viral replication measuring p24 level after 3 days in presence of 10% fetal bovine serum; type: functional; settings: Human immunodeficiency virus 1, MT2, Serum, 72 h; read-out: CIC95; method in brief: as §1
[26] = tested on: Human immunodeficiency virus; experiment: Antiviral activity against wild type HIV H9-3B infected in human MT2 cells assessed as inhibition of viral replication measuring p24 level after 3 days in presence of 50% normal human serum; type: functional; settings: Human immunodeficiency virus 1, H9-3B, 72 h, read-out: CIC95
Method in brief: (§2)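 Multiple-cycle spread assay in MT2 cells with wild-type H9IIIB virus. Cells were infected overnight at moi ≈ 0.01 without compound, washed, then cultured 3 days across varying compound concentrations in RPMI 1640 with 10% FBS or 50% NHS. p24 was measured in supernatants. CIC95 is the lowest concentration inhibiting replication ≥95%, as the geometric mean of ≥2 determinations.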

[27] = tested on: Human immunodeficiency virus; experiment: Antiviral activity against HIV with reverse transcriptase Y188L mutant assessed as inhibition of viral replication; type: functional, organism-based; settings: Human immunodeficiency virus 1
Cytochrome P450 2D6 = Cytochrome P450 2D6 (Homo sapiens, UniProt P10635); experiment: Inhibition of CYP2D6; type: ADME
Chain of Cytochrome P450 2D6 (P10635 whole entry): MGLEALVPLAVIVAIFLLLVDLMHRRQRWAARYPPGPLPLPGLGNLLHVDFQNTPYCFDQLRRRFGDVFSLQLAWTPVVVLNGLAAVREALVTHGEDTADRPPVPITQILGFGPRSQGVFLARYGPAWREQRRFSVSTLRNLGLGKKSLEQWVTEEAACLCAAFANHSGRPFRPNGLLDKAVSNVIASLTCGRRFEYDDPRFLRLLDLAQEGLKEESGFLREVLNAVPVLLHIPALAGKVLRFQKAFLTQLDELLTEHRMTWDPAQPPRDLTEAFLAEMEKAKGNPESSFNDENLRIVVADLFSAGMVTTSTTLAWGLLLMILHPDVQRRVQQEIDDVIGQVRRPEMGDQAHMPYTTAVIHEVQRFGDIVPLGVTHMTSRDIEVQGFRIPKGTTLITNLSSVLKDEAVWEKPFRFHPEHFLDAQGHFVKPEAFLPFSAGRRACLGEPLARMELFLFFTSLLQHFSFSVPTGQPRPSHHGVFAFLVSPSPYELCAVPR

[28] = tested on: Human immunodeficiency virus; experiment: Antiviral activity against HIV with reverse transcriptase V106A/G190A/F227L mutant assessed as inhibition of viral replication; type: functional, organism-based; settings: Human immunodeficiency virus 1
[29] = tested on: Human immunodeficiency virus; experiment: Antiviral activity against HIV with reverse transcriptase K103N/P225H double mutant assessed as inhibition of viral replication; type: functional, organism-based; settings: Human immunodeficiency virus 1
Cytochrome P450 3A4 = Cytochrome P450 3A4 (Homo sapiens, UniProt P08684); experiment: Inhibition of CYP3A4; type: ADME
Chain of Cytochrome P450 3A4 (P08684 whole entry): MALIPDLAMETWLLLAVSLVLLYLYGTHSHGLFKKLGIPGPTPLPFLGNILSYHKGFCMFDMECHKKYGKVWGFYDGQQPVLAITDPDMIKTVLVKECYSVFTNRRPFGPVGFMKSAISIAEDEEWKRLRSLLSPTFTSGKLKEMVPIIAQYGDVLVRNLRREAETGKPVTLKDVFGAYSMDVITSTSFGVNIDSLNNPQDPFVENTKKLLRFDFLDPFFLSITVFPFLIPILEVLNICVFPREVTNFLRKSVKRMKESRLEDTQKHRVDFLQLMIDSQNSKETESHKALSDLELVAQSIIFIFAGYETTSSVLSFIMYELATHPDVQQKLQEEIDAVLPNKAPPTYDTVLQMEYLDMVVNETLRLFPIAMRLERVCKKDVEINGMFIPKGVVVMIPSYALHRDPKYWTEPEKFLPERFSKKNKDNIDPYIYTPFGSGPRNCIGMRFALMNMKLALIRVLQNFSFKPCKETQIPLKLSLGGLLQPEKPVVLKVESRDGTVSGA

[30] = Clearance in rhesus monkey at 1 mg/kg, iv; type: ADME, organism-based, Macaca mulatta; design: dose 1 mg/kg, route intravenous; settings: in vivo
[31] = tested on: Human immunodeficiency virus; experiment: Antiviral activity against wild type HIV H9-3B infected in human MT2 cells assessed as inhibition of viral replication measuring p24 level after 3 days in presence of 10% fetal bovine serum; type: functional; settings: Human immunodeficiency virus 1, MT2, Serum; read-out: CIC95; method in brief: as §2
[32] = tested on: Human immunodeficiency virus; experiment: Antiviral activity against HIV with reverse transcriptase K103N mutant assessed as inhibition of viral replication; type: functional, organism-based; settings: Human immunodeficiency virus 1
Rattus norvegicus [33] = experiment: AUC in Sprague-Dawley rat at 10 mg/kg, po; type: ADME, organism-based, Plasma; design: dose 10 mg/kg, route oral; settings: in vivo
[34] = tested on: Human immunodeficiency virus; experiment: Antiviral activity against HIV with reverse transcriptase K103N mutant infected in human MT2 cells assessed as inhibition of viral replication measuring p24 level after 3 days in presence of 10% fetal bovine serum; type: functional; settings: Human immunodeficiency virus 1, MT2, Serum, 72 h; read-out: CIC95; method in brief: as §1
[35] = tested on: Human immunodeficiency virus; experiment: Antiviral activity against HIV with reverse transcriptase Y181C mutant assessed as inhibition of viral replication; type: functional, organism-based; settings: Human immunodeficiency virus 1
[36] = Half life in Sprague-Dawley rat at 2 mg/kg, iv; type: ADME, organism-based; design: dose 2 mg/kg, route intravenous; settings: in vivo
[37] = Oral bioavailability in Sprague-Dawley rat at 10 mg/kg; type: ADME, organism-based; settings: in vivo
[38] = Half life in Beagle dog at 0.5 mg/kg, iv; type: ADME, organism-based, Canis lupus familiaris; design: dose 0.5 mg/kg, route intravenous; settings: in vivo
[39] = Oral bioavailability in rhesus monkey at 5 mg/kg; settings: in vivo
Canis familiaris [40] = experiment: Cardiotoxicity in conscious cardiovascular dog assessed as electrocardiogram at 10 mg/kg, iv; type: toxicity, organism-based, Canis lupus familiaris, Heart; design: dose 10 mg/kg, route intravenous; settings: in vivo
[41] = tested on: Human immunodeficiency virus; experiment: Antiviral activity against HIV with reverse transcriptase K103N/G190A double mutant assessed as inhibition of viral replication; type: functional, organism-based; settings: Human immunodeficiency virus 1
Rattus norvegicus [42] = experiment: AUC in Sprague-Dawley rat at 2 mg/kg, iv; type: ADME, organism-based, Plasma; design: dose 2 mg/kg, route intravenous; settings: in vivo
[43] = tested on: Human immunodeficiency virus; experiment: Antiviral activity against HIV with reverse transcriptase L100I/K103N double mutant assessed as inhibition of viral replication; type: functional, organism-based; settings: Human immunodeficiency virus 1

Q: Which clearance [1] does the source give for `N#Cc1cc(Cl)cc(Oc2cc(OCc3n[nH]c4nc(N)ccc34)cc(F)c2Cl)c1` here?
A: Its clearance is 4 mL/min/kg.

Q: What about the IC50 [2] of the same molecule?
A: The IC50 was 4.3 nM.

Q: And the IC50 [3]?
A: The IC50 was 37.3 nM.

Q: And the IC50 [4]?
A: The IC50 was 3.4 nM.

Q: And the Ki [5]?
A: Its Ki is 0.4 nM.

Q: What about the IC95 [6] of the same molecule?
A: Its IC95 is 14 nM.

Q: And the Activity (Canis familiaris [7])?
A: The Activity was “Non-toxic”.

Q: And the IC50 [8]?
A: Its IC50 is 0.6 nM.

Q: What about the Vd [9] of the same molecule?
A: The Vd was 2.3 L/kg.

Q: What about the IC50 [10] of the same molecule?
A: Its IC50 is 6.4 nM.

Q: And the IC50 [11]?
A: The IC50 was 19.2 nM.

Q: And the AUC (Rhesus monkey)?
A: The AUC was 1.7 µM.

Q: What about the half-life [12] of the same molecule?
A: Its half-life is 4.2 h.

Q: And the AUC at 24 h [13]?
A: The AUC at 24 h was 180 µM·h.

Q: And the bioavailability [14]?
A: The bioavailability was 63%.

Q: And the Vd [15]?
A: The Vd was 3.6 L/kg.

Q: What about the Ki [16] of the same molecule?
A: The Ki was 0.1 nM.

Q: And the AUC (Canis familiaris [17])?
A: Its AUC is 6 µM.

Q: What about the IC50 [18] of the same molecule?
A: Its IC50 is 1.1 nM.

Q: And the IC50 [19]?
A: Its IC50 is 84.3 nM.

Q: What about the Vd [20] of the same molecule?
A: The Vd was 3.5 L/kg.

Q: And the Activity (Canis familiaris [21])?
A: The Activity was “Non-toxic”.

Q: What about the IC50 [22] of the same molecule?
A: The IC50 was 184 nM.

Q: What about the IC50 [23] of the same molecule?
A: Its IC50 is 2 nM.

Q: And the clearance [24]?
A: The clearance was 10 mL/min/kg.

Q: And the IC95 [25]?
A: Its IC95 is 62 nM.

Q: What about the IC95 [26] of the same molecule?
A: Its IC95 is 69 nM.

Q: What about the IC50 [27] of the same molecule?
A: Its IC50 is 326 nM.

Q: What about the IC50 (Cytochrome P450 2D6) of the same molecule?
A: The IC50 was 47400 nM.

Q: And the IC50 [28]?
A: Its IC50 is > 1000 nM.

Q: What about the IC50 [29] of the same molecule?
A: Its IC50 is 3.3 nM.

Q: And the IC50 (Cytochrome P450 3A4)?
A: The IC50 was 4400 nM.

Q: And the clearance [30]?
A: The clearance was 15 mL/min/kg.

Q: And the IC95 [31]?
A: The IC95 was 8 nM.

Q: What about the IC50 [32] of the same molecule?
A: The IC50 was 3.3 nM.

Q: What about the AUC (Rattus norvegicus [33]) of the same molecule?
A: Its AUC is 18 µM.

Q: And the IC95 [34]?
A: Its IC95 is 18 nM.

Q: And the IC50 [35]?
A: Its IC50 is 2.2 nM.

Q: And the half-life [36]?
A: Its half-life is 4.6 h.

Q: What about the bioavailability [37] of the same molecule?
A: Its bioavailability is 49%.

Q: What about the half-life [38] of the same molecule?
A: The half-life was 7 h.

Q: And the bioavailability [39]?
A: Its bioavailability is 13%.

Q: What about the Activity (Canis familiaris [40]) of the same molecule?
A: Its Activity is “Non-toxic”.

Q: And the IC50 [41]?
A: Its IC50 is 9.6 nM.

Q: And the AUC (Rattus norvegicus [42])?
A: Its AUC is 7.4 µM.

Q: What about the IC50 [43] of the same molecule?
A: Its IC50 is 112 nM.
